Reference: ChEMBL document CHEMBL3526035, “Role of the intestinal peptide transporter PEPT1 in oseltamivir absorption: in vitro and in vivo studies” (Drug Metab Dispos, 2012)

What was measured:
[1] = AUC(0 to 5 hrs) in juvenile fasted Sprague-Dawley rat at 30 mg/kg, po administered as 125 mM aqueous Gly-Sar solution by HPLC-tandem mass spectrometry; assay type: ADME, organism-based; parameters: time < 5 hr, dose 30 mg/kg, route oral; conditions: plasma
Outline: (§1)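 7-day-old Sprague-Dawley pups (9.7-18.9 g, both sexes), 15 per group. Given 30 mg/kg by oral gavage (10 ml/kg); breast-fed pups stayed with dams, fasted pups were removed 8 h before dosing. Blood taken by cardiac puncture under isoflurane at 0.25, 0.5, 1, 2 and 5 h, n=3 per time point (composite design). Dichlorvos-treated plasma assayed by LC-MS/MS; AUC0-5h by noncompartmental analysis.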

[2] = AUC(0 to 6 hrs) in adult fasted Sprague-Dawley rat at 30 mg/kg, po administered as 125 mM aqueous Gly-Sar solution by HPLC-tandem mass spectrometry; assay type: ADME, organism-based; parameters: time < 6 hr, dose 30 mg/kg, route oral; conditions: plasma
Outline: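 Adult male Sprague-Dawley rats (243-283 g), jugular-cannulated, fasted from 6 h before dosing through the 6-h study. Given 30 mg/kg orally (free base) at 10 ml/kg, n=3/group. Blood sampled at 0.25-6 h into K2EDTA with dichlorvos esterase inhibitor. Plasma assayed by LC-MS/MS (0.1-500 μg/l). Noncompartmental analysis: linear-trapezoid AUC; infinity extrapolation via log-linear terminal λz.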

[3] = Drug uptake in CHOK1 cells incubated for 30s to 15 mins by HPLC coupled with radiodetection analysis; assay type: ADME, cell-based, Cricetulus griseus; conditions: chinese hamster, cho-k1, 0.25 h
Outline: (§2)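 Accumulation of [14C]oseltamivir or its carboxylate in CHO-PEPT1 versus CHO-K1 cells. Conditions varied: KH buffer (with MES) or Hanks' balanced salt solution, pH 5 or 6 readjusted after substrate addition, 30 s to 15 min at 37°C. Uptake was quenched with ice-cold PBS-BSA, followed by Triton X-100 lysis, scintillation counting, and BCA protein normalization. HPLC-radiodetection checked ester stability.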

[4] = Cmax in juvenile breast-fed Sprague-Dawley rat at 30 mg/kg, po administered as water solution by HPLC-tandem mass spectrometry; assay type: ADME, organism-based; parameters: dose 30 mg/kg, route oral; conditions: in vivo; outline: as §1
[5] = Cmax in adult fed Sprague-Dawley rat at 30 mg/kg, po administered as 125 mM aqueous Gly-Sar solution by HPLC-tandem mass spectrometry; assay type: ADME, organism-based; parameters: dose 30 mg/kg, route oral; conditions: in vivo
Outline: (§3)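 Adult cannulated Sprague-Dawley rats, fasted (from 6 h predose) or fed, dosed orally at 30 mg/kg (10 ml/kg), 3 per group. Serial jugular plasma with dichlorvos stabilisation, measured by LC-MS/MS. Cmax read graphically from the concentration-time profile.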

[6] = Apparent oral clearance in healthy human at 150 mg, po administered as single dose by HPLC-tandem mass spectrometry under fasting conditions; assay type: ADME, organism-based; conditions: in vivo
Outline: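 Open-label crossover in 18 healthy volunteers (9 male, 9 female, mean age 26). Each received marketed oseltamivir 150 mg orally, once fasted from midnight and once after a high-fat, high-calorie breakfast, with a 7-10 day washout. Plasma and urine collected over 0-72 h and analysed by HPLC-MS/MS. AUC and Cmax compared after log transformation.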

[7] = Cmax in adult fasted Sprague-Dawley rat at 30 mg/kg, po administered as solution in bovine milk by HPLC-tandem mass spectrometry; assay type: ADME, organism-based; parameters: dose 30 mg/kg, route oral; conditions: in vivo; outline: as §3
[8] = Drug uptake in CHOK1 cells at pH 6 by HPLC coupled with radiodetection analysis; assay type: ADME, cell-based, Cricetulus griseus; conditions: chinese hamster, cho-k1, pH 6
[9] = biological target: T1, Solute carrier family 15 member 1 (Homo sapiens, UniProt P46059); experiment: Inhibition of human PEPT1 expressed in CHOK1 cells assessed as Gly-Sar uptake at 0.3 to 10 mM after 10 mins by HPLC coupled with radiodetection analysis; assay type: cell-based; conditions: cho-k1, 10 min, 10000 µM
T1 sequence (P46059 whole entry): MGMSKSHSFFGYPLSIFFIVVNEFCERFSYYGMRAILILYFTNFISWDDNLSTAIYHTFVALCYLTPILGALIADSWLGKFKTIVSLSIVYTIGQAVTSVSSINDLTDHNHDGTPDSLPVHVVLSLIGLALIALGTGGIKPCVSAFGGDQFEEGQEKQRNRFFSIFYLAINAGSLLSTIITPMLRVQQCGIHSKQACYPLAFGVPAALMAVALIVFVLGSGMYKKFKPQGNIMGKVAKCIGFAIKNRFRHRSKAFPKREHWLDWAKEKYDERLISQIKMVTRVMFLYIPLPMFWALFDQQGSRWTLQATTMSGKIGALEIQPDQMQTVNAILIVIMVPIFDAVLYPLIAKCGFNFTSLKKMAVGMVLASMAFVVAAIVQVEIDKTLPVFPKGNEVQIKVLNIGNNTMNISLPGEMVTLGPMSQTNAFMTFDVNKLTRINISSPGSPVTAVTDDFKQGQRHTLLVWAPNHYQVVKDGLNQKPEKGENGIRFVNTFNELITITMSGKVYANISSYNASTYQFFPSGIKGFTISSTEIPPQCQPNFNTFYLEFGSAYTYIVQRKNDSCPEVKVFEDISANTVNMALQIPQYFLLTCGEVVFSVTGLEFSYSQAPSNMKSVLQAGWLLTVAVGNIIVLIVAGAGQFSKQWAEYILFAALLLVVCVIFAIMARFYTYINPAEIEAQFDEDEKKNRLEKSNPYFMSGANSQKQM
Outline: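 Competition assay in CHO-PEPT1 cells: 2 µM [3H]Gly-Sar with oseltamivir or oseltamivir carboxylate at 0.3–10 mM, 10 min at 37°C, pH 6, KH/MES buffer. Tyr-Phe 0.5 mM served as positive control. Intracellular radioactivity was measured per mg protein. Three independent experiments.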

[10] = AUC(0 to 6 hrs) in adult fed Sprague-Dawley rat at 30 mg/kg, po administered as water solution by HPLC-tandem mass spectrometry; assay type: ADME, organism-based; parameters: time < 6 hr, dose 30 mg/kg, route oral; conditions: plasma
Outline: (§4)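 Sprague-Dawley males, 7-8 weeks, 243-283 g, jugular-cannulated, 3 days' recovery; fed (chow ad libitum). Single oral dose of 30 mg/kg (free base) at 10 ml/kg; 3 rats/group. Jugular blood taken at 0.25-24 h into K2EDTA with dichlorvos, kept on ice. Plasma analysed by validated LC-MS/MS (0.1-500 μg/l). Noncompartmental analysis; AUC by linear trapezoid, AUC0-∞ extrapolated using λz.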

[11] = Cmax in juvenile fasted Sprague-Dawley rat at 30 mg/kg, po administered as solution in bovine milk by HPLC-tandem mass spectrometry; assay type: ADME, organism-based; parameters: dose 30 mg/kg, route oral; conditions: in vivo; outline: as §1
[12] = Tmax in juvenile fasted Sprague-Dawley rat at 30 mg/kg, po administered as water solution by HPLC-tandem mass spectrometry; assay type: ADME, organism-based; parameters: dose 30 mg/kg, route oral; conditions: in vivo
Outline: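 Seven-day-old Sprague-Dawley pups, males and females, 15 per group, were gavaged with 30 mg/kg (10 ml/kg). Breast-fed pups stayed with their dams; fasted pups were removed from 8 h predose through 5 h. Cardiac blood was drawn under isoflurane at 0.25, 0.5, 1, 2 and 5 h (composite, n=3/time point), with dichlorvos added. Plasma was analyzed by HPLC-MS/MS and Tmax read graphically.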

[13] = AUC(0 to 24 hrs) in adult fed Sprague-Dawley rat at 30 mg/kg, po administered as solution in bovine milk by HPLC-tandem mass spectrometry; assay type: ADME, organism-based; parameters: time < 24 hr, dose 30 mg/kg, route oral; conditions: in vivo; outline: as §4
[14] = Drug uptake in CHOK1 cells expressing human PEPT1 at pH 6 by HPLC coupled with radiodetection analysis; assay type: ADME, cell-based, Cricetulus griseus; conditions: chinese hamster, cho-k1, pH 6; outline: as §2

## CCOC(=O)C1=C[C@@H](OC(CC)CC)[C@H](NC(C)=O)[C@@H](N)C1 [OSELTAMIVIR]
[1]
  AUC(0-t) at 5 h: 27100 ng·h/mL
[2]
  AUC(0-t) at 6 h: 3780 ng·h/mL
[3]
  Drug uptake: Active
[4]
  Cmax: 6140 ng/mL
[5]
  Cmax: 926 ng/mL
[6]
  CL/F: 13000 mL/min
[7]
  Cmax: 1630 ng/mL
[8]
  Drug uptake: Active
[9]
  inhibition (INH): Not Active
[10]
  AUC(0-t) at 6 h: 2200 ng·h/mL
[11]
  Cmax: 7990 ng/mL
[12]
  Tmax: 0.5 h
[13]
  AUC(0-t) at 24 h: 2800 ng·h/mL
[14]
  Drug uptake: Active

## CCC(CC)O[C@@H]1C=C(C(=O)O)C[C@H](N)[C@H]1NC(C)=O [OSELTAMIVIR CARBOXYLATE]
[1]
  AUC(0-t) at 5 h: 10900 ng·h/mL
[2]
  AUC(0-t) at 6 h: 8350 ng·h/mL
[3]
  Drug uptake: Active
[4]
  Cmax: 1500 ng/mL
[5]
  Cmax: 693 ng/mL
[6]
  CL/F: 371 mL/min
[7]
  Cmax: 1630 ng/mL
[8]
  Drug uptake: Active
[9]
  inhibition (INH): Not Active
[10]
  AUC(0-t) at 6 h: 3540 ng·h/mL
[11]
  Cmax: 2460 ng/mL
[12]
  Tmax: 2 h
[13]
  AUC(0-t) at 24 h: 6330 ng·h/mL
[14]
  Drug uptake: Active
